From ChEMBL document CHEMBL1133729, “Design, synthesis, and structure-activity relationships of phthalimide-phenylpiperazines: a novel series of potent and selective alpha(1)(a)-adrenergic receptor antagonists” (J Med Chem, 2000) come the findings set out here.

For assay [1], the target named is T1, Alpha-1B adrenergic receptor (Homo sapiens, UniProt P35368).
T1 sequence (P35368 whole entry): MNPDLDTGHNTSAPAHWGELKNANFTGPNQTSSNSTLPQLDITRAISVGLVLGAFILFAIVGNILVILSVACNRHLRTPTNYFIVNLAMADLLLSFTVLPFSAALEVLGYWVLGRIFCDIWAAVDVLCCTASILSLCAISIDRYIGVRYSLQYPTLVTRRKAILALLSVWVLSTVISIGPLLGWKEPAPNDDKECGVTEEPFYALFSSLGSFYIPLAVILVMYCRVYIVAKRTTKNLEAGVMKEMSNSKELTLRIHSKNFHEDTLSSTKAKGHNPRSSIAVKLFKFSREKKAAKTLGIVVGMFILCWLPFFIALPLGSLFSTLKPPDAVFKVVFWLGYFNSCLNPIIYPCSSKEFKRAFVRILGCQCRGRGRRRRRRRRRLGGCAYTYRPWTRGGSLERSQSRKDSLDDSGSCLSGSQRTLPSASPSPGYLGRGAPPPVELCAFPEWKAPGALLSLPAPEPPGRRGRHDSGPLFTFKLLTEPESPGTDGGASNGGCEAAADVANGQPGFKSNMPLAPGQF
Nature of the assay: Binding affinity towards cloned human alpha-1B adrenergic receptor was determined using [125]-HEAT as radioligand. In outline:
(§1)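 Human α1a, α1b and α1d cDNAs transiently expressed in COS-1 cells (DEAE-dextran); membranes harvested 72 h post-transfection. Competition versus 50 pM [125I]HEAT (final), 0.1 pM–10 μM test compound in half-log steps, in TNE buffer pH 7.4. Membrane protein 0.1 μg (α1a, α1b) or 2.6 μg (α1d); 1 h at 25 °C. Filtration, scintillation counting; Ki = IC50/(1 + [L]/Kd). Ratios are subtype Ki over α1a Ki.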

For assay [2], the target named is T2, Alpha-1A adrenergic receptor (Homo sapiens, UniProt P35348).
T2 sequence (P35348 whole entry): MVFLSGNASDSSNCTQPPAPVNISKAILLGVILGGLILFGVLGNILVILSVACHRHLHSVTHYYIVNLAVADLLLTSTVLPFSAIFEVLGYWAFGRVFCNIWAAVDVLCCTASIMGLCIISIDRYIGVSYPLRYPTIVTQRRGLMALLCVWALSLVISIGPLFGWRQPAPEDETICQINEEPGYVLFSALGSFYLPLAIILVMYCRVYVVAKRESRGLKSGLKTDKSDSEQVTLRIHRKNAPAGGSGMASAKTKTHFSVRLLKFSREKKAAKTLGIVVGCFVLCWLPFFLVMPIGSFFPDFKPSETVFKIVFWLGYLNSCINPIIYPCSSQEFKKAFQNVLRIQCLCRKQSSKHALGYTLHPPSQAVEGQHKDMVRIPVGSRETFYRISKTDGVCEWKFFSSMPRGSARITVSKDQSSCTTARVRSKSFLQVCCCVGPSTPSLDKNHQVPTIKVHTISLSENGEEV
Nature of the assay: Binding affinity towards cloned human alpha-1A adrenergic receptor was determined using [125]-HEAT as radioligand.

Assay [3] addresses T3, 5-hydroxytryptamine receptor 1A (Homo sapiens) (UniProt P08908).
T3 sequence (whole entry): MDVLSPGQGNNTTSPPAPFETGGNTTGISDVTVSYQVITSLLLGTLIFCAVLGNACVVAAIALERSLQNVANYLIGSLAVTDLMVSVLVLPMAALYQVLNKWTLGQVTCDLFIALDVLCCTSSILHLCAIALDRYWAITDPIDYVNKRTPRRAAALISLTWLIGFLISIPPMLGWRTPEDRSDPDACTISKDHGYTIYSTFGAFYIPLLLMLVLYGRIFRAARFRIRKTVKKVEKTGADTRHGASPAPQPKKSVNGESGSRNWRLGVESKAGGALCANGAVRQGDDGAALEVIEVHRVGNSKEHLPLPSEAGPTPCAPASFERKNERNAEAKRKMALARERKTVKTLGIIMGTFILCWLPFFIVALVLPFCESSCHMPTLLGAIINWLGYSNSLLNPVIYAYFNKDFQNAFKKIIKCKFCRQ
The assay can be described thus: Compound at 1 uM was tested for the inhibition of radioligand [3H]8-OH-DPAT binding to recombinant human 5-hydroxytryptamine 1A receptor.

Assay [4] addresses T4, Alpha-1D adrenergic receptor (Homo sapiens, UniProt P25100).
T4 sequence (P25100 whole entry): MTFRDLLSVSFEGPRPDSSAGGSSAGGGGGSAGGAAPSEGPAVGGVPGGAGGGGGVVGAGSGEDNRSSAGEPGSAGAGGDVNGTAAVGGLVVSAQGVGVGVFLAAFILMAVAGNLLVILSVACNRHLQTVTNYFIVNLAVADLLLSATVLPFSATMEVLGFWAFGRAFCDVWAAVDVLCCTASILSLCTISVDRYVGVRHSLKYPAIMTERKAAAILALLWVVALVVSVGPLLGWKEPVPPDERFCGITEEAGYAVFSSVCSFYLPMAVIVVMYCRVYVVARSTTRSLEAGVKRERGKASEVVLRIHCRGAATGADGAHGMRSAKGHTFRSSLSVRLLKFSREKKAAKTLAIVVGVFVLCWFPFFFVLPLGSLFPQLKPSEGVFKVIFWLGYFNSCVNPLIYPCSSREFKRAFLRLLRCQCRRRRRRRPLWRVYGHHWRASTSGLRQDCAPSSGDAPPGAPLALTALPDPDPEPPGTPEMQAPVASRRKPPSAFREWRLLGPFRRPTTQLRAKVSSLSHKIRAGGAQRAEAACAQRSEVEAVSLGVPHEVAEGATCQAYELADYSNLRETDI
The assay can be described thus: Binding affinity towards cloned human alpha-1D adrenergic receptor was determined using [125]-HEAT as radioligand. In outline: as §1

Assay [5] addresses T5, D(4) dopamine receptor (Homo sapiens) (UniProt P21917).
T5 sequence (whole entry): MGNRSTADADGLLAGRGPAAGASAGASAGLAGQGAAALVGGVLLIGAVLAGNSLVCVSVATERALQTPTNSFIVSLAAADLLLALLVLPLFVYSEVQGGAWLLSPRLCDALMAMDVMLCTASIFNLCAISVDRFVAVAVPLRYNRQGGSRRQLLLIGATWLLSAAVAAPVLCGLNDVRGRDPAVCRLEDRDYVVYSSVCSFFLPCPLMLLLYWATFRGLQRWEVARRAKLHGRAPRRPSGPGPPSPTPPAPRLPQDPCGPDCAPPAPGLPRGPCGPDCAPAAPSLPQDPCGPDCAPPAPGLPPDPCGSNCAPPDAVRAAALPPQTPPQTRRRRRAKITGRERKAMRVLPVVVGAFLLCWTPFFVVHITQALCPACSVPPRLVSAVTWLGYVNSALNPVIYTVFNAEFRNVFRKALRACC
Nature of the assay: Compound at 1 uM was tested for the inhibition of radioligand [3H]spiperone binding to recombinant human Dopamine receptor D4.7. The essentials:
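Recombinant human D4.7 in CHO cell membranes; [3H]spiperone for 120 min at 25 °C, pH 7.4 Tris-HCl/NaCl/EDTA; haloperidol (10 μM) for nonspecific binding. Compound at 1 μM, percent inhibition determined in duplicate; filtration, scintillation counting.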

SMILES strings stand for the structures. A value given as a limit tells only on which side of the number the result lay.

As to `Cc1ccc(N2C(=O)c3ccc(C(=O)NC[C@H](O)CN4CCN(c5ccccc5OC(C)C)CC4)cc3C2=O)cc1`, the Ki in assay [1] was more than 1650 nM; in assay [2], 0.29 nM; in assay [4] it was 54 nM. In addition, the inhibition in assay [3] worked out at 92%.

Regarding `CC(C)Oc1ccccc1N1CCN(CCCNC(=O)c2ccc3c(c2)C(=O)N(c2cccc(F)c2)C3=O)CC1`, the Ki in assay [1] stood at 482 nM; in assay [2], 0.41 nM; in assay [4], 22 nM. The inhibition was 95% in assay [3] and 69% in assay [5].

As to `CC(C)Oc1ccccc1N1CCN(C[C@@H](O)CNC(=O)c2ccc3c(c2)C(=O)N(c2cccc(F)c2)C3=O)CC1`, the results for the Ki in assay [1], in assay [2] and in assay [4] were more than 2000 nM, 1.02 nM and 190 nM, respectively. In addition, the inhibition in assay [3] was found to be 98%; in assay [5], 43%.

For `CCOc1ccccc1OCCN[C@H](C)Cc1ccc(OC)c(S(N)(=O)=O)c1` [TAMSULOSIN], the Ki in assay [1] was 1.92 nM; in assay [4] it was 0.18 nM. Besides, the inhibition in assay [3] amounted to 115%; in assay [5] it was 21%.

In the case of `CC(C)Oc1ccccc1N1CCN(C[C@@H](O)CNC(=O)c2ccc3c(c2)C(=O)N(c2ccc(N(C)C)cc2)C3=O)CC1`, the Ki is more than 2000 nM in assay [1], 0.33 nM in assay [2] and 52 nM in assay [4]. The results for the inhibition in assay [3] and in assay [5] were 92% and 50%, respectively.

For the compound `Cc1ccc(N2C(=O)c3ccc(C(=O)NCCCN4CCN(c5ccccc5OC(C)C)CC4)cc3C2=O)cc1`, the Ki is more than 2000 nM in assay [1], 0.16 nM in assay [2] and 37 nM in assay [4]. The inhibition in assay [3] amounted to 90%; in assay [5] it was 20%.

For the compound `COc1ccc(N2C(=O)c3ccc(C(=O)NCCCN4CCN(c5ccccc5OC(C)C)CC4)cc3C2=O)cc1`, the Ki in assay [1] was determined as 361 nM; in assay [2], 0.11 nM; in assay [4], 16 nM. For the same compound, the inhibition in assay [3] was 104%; in assay [5], 32%.
